One block for each molecule: values may come before it.
How the values were obtained:
[1] = target: peptide 300 (GGWSHW) (human)
[2] = target: peptide 300 (GGWSHW) (human); assay: radioligand binding
[3] = tested on: melanoma cells; settings: murine lung colonization assay; ref Tuszynski et al., 1992; cited from earlier work
[4] = target: human plasma fibronectin (Homo sapiens, UniProt P02751); assay: Direct binding of [125I]fibronectin to immobilized peptides; settings: solid phase assay, labeled fibronectin
[5] = target: fibronectin (Homo sapiens, UniProt P02751); assay type: binding; settings: for IC50 for competition of [125I]fibronectin binding to peptide GGWSHW: irrelevant proteins as inhibitors; for Inhibition of fibronectin binding to immobilized peptide GGWSHW, in words: soluble peptide or protein as inhibitor
Method in brief: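 Wells were incubated 2 h at 25°C with [¹²⁵I]human plasma fibronectin (0.2 μg/ml final per methods; 0.5 μg/ml per legends) plus serial dilutions of soluble inhibitors. Wells were washed three times with DPBS, cut out and counted. Duplicates; percent of specific binding without inhibitor.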

[6] = target: peptide GGWSHW (Homo sapiens, UniProt P07996); assay type: binding; settings: detection with antibody 191; wells coated with 50 μg/ml GGWSHW
Method in brief: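 Peptide GGWSHW (50 μg/ml) was coated on microtiter wells and blocked with 1% BSA. Wells were incubated with graded concentrations of unlabeled intact fibronectin, the 30-kD proteolytic gelatin-binding domain or the 120-kD proteolytic cell-binding fragment. After washing, bound protein was detected sequentially with 5 μg/ml monoclonal antibody 191 and ¹²⁵I-goat anti-IgG, then counted. Values are mean ± SD of duplicates.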

[7] = target: human plasma fibronectin (human); assay: radioligand binding

Sequence of fibronectin (P02751 306-608 limits assumed): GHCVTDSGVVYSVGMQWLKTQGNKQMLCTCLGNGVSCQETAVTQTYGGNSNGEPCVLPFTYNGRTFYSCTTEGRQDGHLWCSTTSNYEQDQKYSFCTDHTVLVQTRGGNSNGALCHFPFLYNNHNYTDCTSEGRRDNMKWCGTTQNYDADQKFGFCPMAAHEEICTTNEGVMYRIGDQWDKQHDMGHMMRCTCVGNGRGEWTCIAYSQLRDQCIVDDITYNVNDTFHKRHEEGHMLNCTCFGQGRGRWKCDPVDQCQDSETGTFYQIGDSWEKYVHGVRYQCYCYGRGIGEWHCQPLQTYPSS
Sequence of human plasma fibronectin (P02751 306-608 limits assumed): as above

half saturation [1]: 15 µg/mL
Molecule: 30-kD proteolytic gelatin-binding domain of fibronectin (domain or fragment)

fold less active as inhibitor than the 33-kD fragment [2]: 10 fold
Molecule: 40-kD recombinant fragment of fibronectin with the same amino terminus as the 28-kD fragment (domain or fragment)

Fibronectin binding to immobilized peptide, in words [4]: inactive
Molecule: DGWSPW (DGWCSPW) [compound 317]

IC50 for competition of [125I]fibronectin binding to peptide GGWSHW [5]: > 200 µg/mL
Molecule: fetuin: irrelevant control protein [reference compound]

Inhibition of fibronectin binding to immobilized peptide GGWSHW, in words [5]: competed
Half saturation of binding to immobilized peptide GGWSHW [6]: 0.7 µg/mL
Molecule: fibronectin

Inhibition of fibronectin binding to immobilized peptide GGWSHW, in words [5]: competed
Molecule: thrombospondin: human platelet thrombospondin, extracellular matrix glycoprotein

IC50 for competition of [125I]fibronectin binding to peptide GGWSHW [5]: > 200 µg/mL
Molecule: transferrin: irrelevant control protein [reference compound]

IC50 for competition of [125I]fibronectin binding to peptide GGWSHW [5]: > 200 µg/mL
B1: ovalbumin: irrelevant control protein (protein)
chain: MGSIGAASMEFCFDVFKELKVHHANENIFYCPIAIMSALAMVYLGAKDSTRTQINKVVRFDKLPGFGDSIEAQCGTSVNVHSSLRDILNQITKPNDVYSFSLASRLYAEERYPILPEYLQCVKELYRGGLEPINFQTAADQARELINSWVESQTNGIIRNVLQPSSVDSQTAMVLVNAIVFKGLWEKAFKDEDTQAMPFRVTEQESKPVQMMYQIGLFRVASMASEKMKILELPFASGTMSMLVLLPDEVSGLEQLESIINFEKLTEWTSSNVMEERKIKVYLPRMKMEEKYNLTSVLMAMGITDVFSSSANLSGISSAESLKISQAVHAAHAEINEAGREVVGSAEAGVDAASVSEEFRADHPFLFCIKHIATNAVLFFGRCVSP

Further lines, the molecule ahead of its results:

Molecule: CSTSCG
Inhibition of metastasis of melanoma cells, in words [3]: inhibit

Molecule: CSVTCG
Inhibition of metastasis of melanoma cells, in words [3]: inhibit

Molecule: GGWGPW [compound 318]
Fibronectin binding to immobilized peptide, in words [4]: inactive

Molecule: peptide 340 (AAWSHW)
IC50 [7]: > 300 µM

Molecule: GGWSHWSPWSS [peptide 256 (…)]
IC50 [7]: > 300 µM
